Data published in ChEMBL document CHEMBL1275449, “Potent in vitro antifungal activities of naturally occurring acetylenic acids” (Antimicrob Agents Chemother, 2008).
Converted amounts (≈) assume the structure as drawn. The source made the active and inactive calls. The rule behind the calls is not given here.

Assays:
Pichia kudriavzevii = test: Antifungal activity against Candida krusei ATCC 6258 after 48 hrs by CLSI method; assay type: functional, organism-based; conditions: ATCC 6258, 48 h
In short: (§1)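 Candida inocula came from 24–72-h SD agar colonies suspended in saline. They were diluted by OD630 standard curve into RPMI 1640 (0.2% dextrose, 0.03% glutamine, 0.165 M MOPS, pH 7.0) to 1.5 × 10³ CFU/ml. Compounds were run as 11 twofold dilutions in 20% DMSO-saline, in duplicate, at 35°C for 48 h, with OD530 read before and after. Percent growth at the top concentration, IC50, MIC, and MFC (SD agar plating) were derived.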

[1] = system: Trichophyton mentagrophytes; test: Antifungal activity against Trichophyton mentagrophytes ATCC 9533 at 16.5 uM after 5 days by CLSI method; assay type: functional, organism-based
[2] = system: Trichophyton mentagrophytes; test: Antifungal activity against Trichophyton mentagrophytes ATCC 9533 by CLSI method; assay type: functional, organism-based
In short: (§2)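 Growth scraped from 1- to 6-week-old potato dextrose slants and filtered through Miracloth. Diluted in 5% Alamar blue-RPMI 1640 (MOPS pH 7.0) to 2.7 × 10⁴ CFU/ml. Eleven twofold dilutions in duplicate. Fluorescence at 544 nm excitation/590 nm emission read before and after 35°C, 5 days. IC50 fitted from percent growth. MIC taken as no detectable growth; MFC from clear or blue wells plated on PD agar.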

Nakaseomyces glabratus = test: Antifungal activity against Candida glabrata ATCC 90030 after 48 hrs by CLSI methodCandida glabrata; assay type: functional, organism-based; conditions: ATCC 90030, 48 h; in short: as §1
Candida parapsilosis [3] = test: Antifungal activity against Candida parapsilosis ATCC 22019 at 16.5 uM after 48 hrs by CLSI method; assay type: functional, organism-based
In short: (§3)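 Yeast suspensions made from 3-5 colonies off 24-72 h SD agar plates in saline. They were diluted by OD630 standard curve in RPMI 1640 (0.2% dextrose, 0.03% glutamine, 0.165 M MOPS, pH 7.0) to 1.5 × 10³ CFU/ml. Twofold dilutions (11 concentrations, 20% DMSO-saline) run in duplicate. OD530 read before and after 35°C, 48 h. Line values are top test concentrations; no-growth endpoints give MIC/MFC.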

Aspergillus flavus = test: Antifungal activity against Aspergillus flavus ATCC 204304 at 16.5 uM after 48 hrs by CLSI method; assay type: functional, organism-based
Cryptococcus neoformans [4] = test: Antifungal activity against Cryptococcus neoformans ATCC 66031 after 72 hrs by CLSI method; assay type: functional, organism-based; conditions: ATCC 66031, 72 h
In short: (§4)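 SD broth replaced RPMI because growth in RPMI was poor; other CLSI conditions were kept. Inoculum was 1.5 × 10³ CFU/ml from colonies on SD agar, checked by plating. Twofold serial dilutions (11 concentrations) in 20% DMSO-saline were tested in duplicate. OD530 was read before and after incubation at 35°C for 72 h. Percent growth gave IC50; the MIC is the lowest concentration with no detectable growth.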

Trichophyton rubrum [5] = test: Antifungal activity against Trichophyton rubrum ATCC MYA-4438 at 16.5 uM after 5 days by CLSI method; assay type: functional, organism-based
Candida albicans [6] = test: Antifungal activity against Candida albicans ATCC 60193 after 48 hrs by CLSI method; assay type: functional, organism-based; conditions: ATCC 60193, 48 h
In short: (§5)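 CLSI broth microdilution. Colonies from 24–72 h SD agar suspended in saline and sized by OD630 standard curve. Inoculum 1.5 × 10³ CFU/ml (final) in RPMI 1640 (0.2% dextrose, 0.03% glutamine, 0.165 M MOPS, pH 7.0). Twofold dilutions (11 levels) from 20% DMSO-saline, in duplicate. 35°C for 48 h, OD530 read before and after. IC50 fitted from % growth. MIC: no detectable growth. MFC: subculture onto SD agar.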

Candida parapsilosis [7] = test: Antifungal activity against Candida parapsilosis ATCC 22019 after 48 hrs by CLSI method; assay type: functional, organism-based; conditions: Lodderomyces parapsilosis, ATCC 22019, 48 h; in short: as §3
[8] = system: Trichophyton mentagrophytes; test: Antifungal activity against Trichophyton mentagrophytes ATCC MYA-4439 by CLSI method; assay type: functional, organism-based; in short: as §2
Candida albicans [9] = test: Antifungal activity against Candida albicans ATCC 32354 after 48 hrs by CLSI method; assay type: functional, organism-based; conditions: ATCC 32354, 48 h; in short: as §5
Candida tropicalis = test: Antifungal activity against Candida tropicalis ATCC 750 after 48 hrs by CLSI method; assay type: functional, organism-based; conditions: ATCC 750, 48 h; in short: as §3
Candida albicans [10] = test: Antifungal activity against Candida albicans ATCC 14053 after 48 hrs by CLSI method; assay type: functional, organism-based; conditions: ATCC 14053, 48 h; in short: as §5
Candida albicans [11] = test: Antifungal activity against Fluconazole resistant Candida albicans clinical isolate 17 after 48 hrs by CLSI method; assay type: functional, organism-based; in short: as §5
Aspergillus fumigatus [12] = test: Antifungal activity against Aspergillus fumigatus ATCC 90906 at 16.5 uM after 48 hrs by CLSI method; assay type: functional, organism-based
[13] = system: Trichophyton mentagrophytes; test: Antifungal activity against Trichophyton mentagrophytes ATCC MYA-4439 at 16.5 uM after 5 days by CLSI method; assay type: functional, organism-based
Aspergillus niger = test: Antifungal activity against Aspergillus niger ATCC 16404 at 16.5 uM after 48 hrs by CLSI method; assay type: functional, organism-based
Aspergillus fumigatus [14] = test: Antifungal activity against Aspergillus fumigatus ATCC 90906 after 48 h by CLSI method; conditions: ATCC 90906, 48 h
Candida albicans [15] = test: Antifungal activity against Fluconazole resistant Candida albicans clinical isolate 1 after 48 hrs by CLSI method; assay type: functional, organism-based; in short: as §5
Candida albicans [16] = test: Antifungal activity against Candida albicans ATCC 90028 after 48 hrs by CLSI method; assay type: functional, organism-based; conditions: ATCC 90028, 48 h; in short: as §5
Cryptococcus neoformans [17] = test: Antifungal activity against Cryptococcus neoformans ATCC 90113 after 72 hrs by CLSI method; assay type: functional, organism-based; conditions: ATCC 90113, 72 h; in short: as §4
Aspergillus fumigatus [18] = test: Antifungal activity against Aspergillus fumigatus ATCC 204305 at 16.5 uM after 48 hrs by CLSI method; assay type: functional, organism-based
Trichophyton rubrum [19] = test: Antifungal activity against Trichophyton rubrum ATCC MYA-4438 by CLSI method; assay type: functional, organism-based; in short: as §2
Candida albicans [20] = test: Antifungal activity against Candida albicans ATCC 200955 after 48 hrs by CLSI method; assay type: functional, organism-based; conditions: ATCC 200955, 48 h; in short: as §5
Trichophyton rubrum [21] = test: Antifungal activity against Trichophyton rubrum ATCC 10218 at 16.5 uM after 5 days by CLSI method; assay type: functional, organism-based

CC[C@H](C)C[C@H](C)CCCCCCCCC(=O)N[C@H]1C[C@@H](O)[C@@H](NCCN)NC(=O)[C@@H]2[C@@H](O)CCN2C(=O)[C@H]([C@H](O)CCN)NC(=O)[C@H]([C@H](O)[C@@H](O)c2ccc(O)cc2)NC(=O)[C@@H]2C[C@@H](O)CN2C(=O)[C@H]([C@@H](C)O)NC1=O [CASPOFUNGIN]
IC50 (Pichia kudriavzevii): 100 nM | MFC (Pichia kudriavzevii): 1 µM (≈ 1.09 µg/mL) | MIC (Pichia kudriavzevii): 0.4 µM (≈ 0.437 µg/mL) | Activity [1]: inactive | IC50 [2]: 300 nM | IC50 (Nakaseomyces glabratus): 50 nM | MFC (Nakaseomyces glabratus): 0.26 µM (≈ 0.284 µg/mL) | MIC (Nakaseomyces glabratus): 0.13 µM (≈ 0.142 µg/mL) | Activity (Candida parapsilosis [3]): inactive | Activity (Aspergillus flavus): inactive | IC50 (Cryptococcus neoformans [4]): 100 nM | MFC (Cryptococcus neoformans [4]): 1 µM (≈ 1.09 µg/mL) | MIC (Cryptococcus neoformans [4]): 0.5 µM (≈ 0.547 µg/mL) | Activity (Trichophyton rubrum [5]): inactive | IC50 (Candida albicans [6]): 30 nM | MFC (Candida albicans [6]): 0.52 µM (≈ 0.569 µg/mL) | MIC (Candida albicans [6]): 0.1 µM (≈ 0.109 µg/mL) | IC50 (Candida parapsilosis [7]): 200 nM | MIC (Candida parapsilosis [7]): 0.5 µM (≈ 0.547 µg/mL) | IC50 [8]: 200 nM | IC50 (Candida albicans [9]): 70 nM | MFC (Candida albicans [9]): 1.03 µM (≈ 1.13 µg/mL) | MIC (Candida albicans [9]): 0.13 µM (≈ 0.142 µg/mL) | IC50 (Candida tropicalis): 60 nM | MFC (Candida tropicalis): 0.26 µM (≈ 0.284 µg/mL) | MIC (Candida tropicalis): 0.1 µM (≈ 0.109 µg/mL) | IC50 (Candida albicans [10]): 50 nM | MFC (Candida albicans [10]): 0.26 µM (≈ 0.284 µg/mL) | MIC (Candida albicans [10]): 0.1 µM (≈ 0.109 µg/mL) | IC50 (Candida albicans [11]): 40 nM | MFC (Candida albicans [11]): 0.26 µM (≈ 0.284 µg/mL) | MIC (Candida albicans [11]): 0.13 µM (≈ 0.142 µg/mL) | Activity (Aspergillus fumigatus [12]): inactive | Activity [13]: inactive | Activity (Aspergillus niger): inactive | IC50 (Aspergillus fumigatus [14]): 200 nM | MIC (Aspergillus fumigatus [14]): 16.5 µM (≈ 18 µg/mL) | IC50 (Candida albicans [15]): 50 nM | MFC (Candida albicans [15]): 0.26 µM (≈ 0.284 µg/mL) | MIC (Candida albicans [15]): 0.1 µM (≈ 0.109 µg/mL) | IC50 (Candida albicans [16]): 60 nM | MFC (Candida albicans [16]): 0.26 µM (≈ 0.284 µg/mL) | MIC (Candida albicans [16]): 0.19 µM (≈ 0.208 µg/mL) | IC50 (Cryptococcus neoformans [17]): 400 nM | MFC (Cryptococcus neoformans [17]): 2.1 µM (≈ 2.3 µg/mL) | MIC (Cryptococcus neoformans [17]): 1 µM (≈ 1.09 µg/mL) | Activity (Aspergillus fumigatus [18]): inactive | IC50 (Trichophyton rubrum [19]): 60 nM | MIC (Trichophyton rubrum [19]): 0.1 µM (≈ 0.109 µg/mL) | IC50 (Candida albicans [20]): 50 nM | MFC (Candida albicans [20]): 0.13 µM (≈ 0.142 µg/mL) | MIC (Candida albicans [20]): 0.13 µM (≈ 0.142 µg/mL) | Activity (Trichophyton rubrum [21]): inactive
